From ChEMBL document CHEMBL4828732, “Synthesis and biological evaluation of selective survivin inhibitors derived from the MX-106 hydroxyquinoline scaffold” (Eur J Med Chem, 2021)
Active and inactive are the calls of the source. The rule behind the calls is not given here.

Assays:
[1] = test system: MDA-MB-435; test: cells; conditions: Homo sapiens, MDA-MB-435, 72 h
[2] = test system: A-375; test: cells; conditions: Homo sapiens, A-375, 72 h
[3] = Metabolic stability of the compound in human liver microsomes assessed as half life at 10 uM incubated for 10 mins in presence of NADPH by UPLC-MS analysis; assay type: ADME, Microsome
[4] = test system: OVCAR-3; test: cells; conditions: Homo sapiens, OVCAR-3, 72 h
[5] = test system: SK-BR-3; test: cells; conditions: Homo sapiens, SK-BR-3, 72 h
[6] = test system: OVCAR-8; test: cells; conditions: Homo sapiens, OVCAR-8, 72 h
[7] = Metabolic stability of the compound in human liver microsomes assessed as clearance at 10 uM incubated for 240 mins in presence of NADPH by UPLC-MS analysis; conditions: 4 h
[8] = test system: RPMI-7951; test: cells; conditions: Homo sapiens, RPMI-7951, 72 h
[9] = test system: OVCAR-3; test: Downregulation of survivin protein expression in human OVCAR-3 cells measured after 24 hrs by Westernblot analysis; assay type: functional, cell-based
In short: (§1)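 Ovarian cancer cells treated 24 h at 2 and 4 μM, or vehicle, in serum-free RPMI 1640. Lysed in RIPA with protease inhibitor; 100 μg protein per lane run on 10% SDS-PAGE, transferred to PVDF, blocked in 5% milk. Probed for survivin, MCL1 and GAPDH; HRP secondary with ECL detection.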

[10] = test system: MDA-MB-435/LCC6MDR1; test: cells; conditions: Homo sapiens, MDA-MB-435, 72 h
[11] = test system: SK-OV-3; test: Downregulation of survivin protein expression in human SK-OV-3 cells measured after 24 hrs by Westernblot analysis; assay type: functional, cell-based
In short: as §1

[12] = Resistance index, ratio of IC50 for antiproliferation activity against human MDA-MB-435/LCC6MDR cells to IC50 for antiproliferation activity against human MDA-MB-435 cells assessed as cell growth inhibition measured after 72 hrs by MTS assay; assay type: functional
[13] = Metabolic stability of the compound in rat liver microsomes assessed as clearance at 10 uM incubated for 10 mins in presence of NADPH by UPLC-MS analysis; assay type: ADME, Microsome
[14] = test system: OVCAR-8; test: Downregulation of survivin protein expression in human OVCAR-8 cells measured after 24 hrs by Westernblot analysis; assay type: functional, cell-based
In short: as §1

[15] = Metabolic stability of the compound in mouse liver microsomes assessed as half life at 10 uM incubated for 10 mins in presence of NADPH by UPLC-MS analysis; assay type: ADME, Microsome
[16] = test system: MDA-MB-453; test: cells; conditions: Homo sapiens, MDA-MB-453, 72 h
[17] = Metabolic stability of the compound in mouse liver microsomes assessed as clearance at 10 uM incubated for 10 mins in presence of NADPH by UPLC-MS analysis; assay type: ADME, Microsome
[18] = Metabolic stability of the compound in rat liver microsomes assessed as half life at 10 uM incubated for 10 mins in presence of NADPH by UPLC-MS analysis; assay type: ADME, Microsome
[19] = test system: A-375; test: Induction of apoptosis in human A-375 cells assessed as increase in cleaved […] level after 24 hrs by Western blot analysis; assay type: functional, cell-based
[20] = Toxicity in NSG mouse xenografted with human A-375 cells assessed as reduction in body weight at 40 mg/kg, ip administrated 3 times a week for 15 days; assay type: organism-based; conditions: in vivo, 360 h, time 15 day
[21] = Toxicity in NSG mouse xenografted with human OVCAR-8 cells assessed as reduction in body weight at 20 mg/kg, ip administrated 3 times a week for 15 days; assay type: organism-based; conditions: in vivo, 360 h, time 15 day
[22] = test system: OVCAR-8; test: Antitumor activity against luciferase-tagged human OVCAR-8 cells xenografted into left side ovarian bursa of NSG mouse assessed as reduction in number of metastatic tumor in spleen at 20 mg/kg, […] by histological analysis; assay type: functional, organism-based
[23] = test system: OVCAR-8; test: Antitumor activity against luciferase-tagged human OVCAR-8 cells xenografted into left side ovarian bursa of NSG mouse assessed as reduction in number of metastatic tumor in stomach at 20 mg/kg, ip administrated […] by histological analysis; assay type: functional, organism-based
[24] = test system: A-375; test: Antitumor activity against human A-375 cells xenografted in NSG mouse assessed as tumor growth inhibition at 20 to 40 mg/kg, ip administrated 3 times a week for 15 days; assay type: functional, organism-based; conditions: dose 20-40 mg/kg, time 15.0 day
[25] = test system: A-375; test: Antitumor activity against human A-375 cells xenografted in NSG mouse assessed as reduction in tumor weight at 20 mg/kg, ip administrated 3 times a week for 15 days; assay type: functional; set-up: scale not given: the % may be the effect or the level left; conditions: time 15 day
[26] = test system: OVCAR-8; test: Antitumor activity against luciferase-tagged human OVCAR-8 cells xenografted into left side ovarian bursa of NSG mouse assessed as reduction in number of metastatic tumor in kidney at 20 mg/kg, […] by histological analysis; assay type: functional, organism-based
[27] = Toxicity in NSG mouse xenografted with human A-375 cells assessed as reduction in body weight at 20 mg/kg, ip administrated 3 times a week for 15 days; assay type: organism-based; conditions: in vivo, 360 h, time 15 day
[28] = test system: A-375; test: Downregulation of survivin protein expression in human A-375 cells measured after 24 hrs by Westernblot analysis; assay type: functional, cell-based
In short: (§2)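 A375 cells (2 × 10⁶ per 10-cm dish) attached overnight, then treated 24 h in DMEM with 1, 5 or 10 μM. Lysed in RIPA with protease/phosphatase inhibitors; protein measured by Bradford. 50 μg run on SDS-PAGE, transferred to PVDF, blocked in 5% milk, probed overnight at 4°C for survivin, cleaved PARP, cIAP1, XIAP, Livin, with HRP-GAPDH as loading control; ECL detection.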

[29] = test system: OVCAR-8; test: Antitumor activity against human OVCAR-8 cells xenografted in NSG mouse assessed as tumor weight at 20 mg/kg, ip administrated 3 times a week for 15 days; conditions: time 15 day
[30] = test system: OVCAR-8; test: Antitumor activity against luciferase-tagged human OVCAR-8 cells xenografted into left side ovarian bursa of NSG mouse assessed as reduction in number of metastatic tumor in intestine at 20 mg/kg, ip administrated 3 times a week for 15 days by histological analysis; assay type: functional, organism-based; conditions: time 15.0 day
[31] = test system: A-375; test: Antitumor activity against human A-375 cells xenografted in NSG mouse assessed as reduction in tumor weight at 40 mg/kg, ip administrated 3 times a week for 15 days; assay type: functional; set-up: scale not given: the % may be the effect or the level left; conditions: time 15 day
[32] = test system: OVCAR-8; conditions: Homo sapiens, dose 20.0 mg/kg, time 15.0 day
[33] = test system: OVCAR-8; test: Antitumor activity against luciferase-tagged human OVCAR-8 cells xenografted into left side ovarian bursa of NSG mouse assessed as reduction in number of metastatic tumor at 20 mg/kg, ip administrated 3 times a week for 15 days by histological analysis; conditions: time 15.0 day
[34] = test system: A-375; test: Induction of apoptosis in human A-375 cells assessed as increase in cleaved PARP level after 24 hrs by Western blot analysis; assay type: functional, cell-based
In short: as §2

[35] = test system: A-375; test: Downregulation of survivin protein expression in human A-375 cells at 10 uM measured after 24 hrs by Westernblot analysis; assay type: functional, cell-based
In short: as §2

## Oc1c(CN2CCCC2)cc(Cn2ncc(-c3cccc(Br)c3)n2)c2cccnc12
[1]
  IC50: 2600 nM
[2]
  IC50: 600 nM
[3]
  t1/2: 2.3 h
[4]
  IC50: 800 nM
[5]
  IC50: 2700 nM
[6]
  IC50: 1300 nM
[7]
  CLH: 10 µL/min/mg
[8]
  IC50: 600 nM
[9]
  Activity: Active
[10]
  IC50: 900 nM
[11]
  Activity: Active
[12]
  Ratio IC50: 0.4
[13]
  CLH: 24.8 µL/min/mg
[14]
  Activity: Active
[15]
  t1/2: 1 h
[16]
  IC50: 2800 nM
[17]
  CLH: 24.3 µL/min/mg
[18]
  t1/2: 0.9 h

## Oc1c(CN2CCCCC2)cc(Cn2ncc(-c3ccc(C(F)(F)F)cc3)n2)c2cccnc12
[19]
  Activity: Active
[20]
  Activity: Non-Toxic
[21]
  Activity: Non-Toxic
[22]
  Activity: Active
[3]
  t1/2: 1.5 h
[23]
  Activity: Active
[24]
  Activity: Dose-Dependent Effect
[25]
  Activity: 32%
[7]
  CLH: 15.7 µL/min/mg
[26]
  Activity: Active
[27]
  Activity: Non-Toxic
[9]
  Activity: Active
[28]
  Activity: Dose-Dependent Effect
[11]
  Activity: Active
[29]
  tumor weight: 0.11 g
[30]
  Activity: inactive
[13]
  CLH: 14.2 µL/min/mg
[14]
  Activity: Active
[31]
  Activity: 55%
[32]
  inhibition: Active
[17]
  CLH: 21.6 µL/min/mg
[18]
  t1/2: 1.6 h
[33]
  Activity: Active
[34]
  Activity: Active

## CC(C)c1ccc(COCc2cc(-c3cncc4ccccc34)c(O)c3ncccc23)cc1
[1]
  IC50: 600 nM
[2]
  IC50: 600 nM
[3]
  t1/2: 1.4 h
[5]
  IC50: 1500 nM
[7]
  CLH: 16.3 µL/min/mg
[8]
  IC50: 500 nM
[10]
  IC50: 1000 nM
[12]
  Ratio IC50: 1.6
[13]
  CLH: 36.7 µL/min/mg
[15]
  t1/2: 1.2 h
[16]
  IC50: 1300 nM
[17]
  CLH: 19.9 µL/min/mg
[18]
  t1/2: 0.6 h

## Oc1c(CN2CCCC2)cc(Cn2ncc(-c3ccc(Br)cc3)n2)c2cccnc12
[1]
  IC50: 3100 nM
[2]
  IC50: 700 nM
[3]
  t1/2: 1.9 h
[4]
  IC50: 1000 nM
[5]
  IC50: 2700 nM
[6]
  IC50: 1700 nM
[7]
  CLH: 12 µL/min/mg
[8]
  IC50: 1700 nM
[10]
  IC50: 600 nM
[28]
  Activity: Dose-Dependent Effect
[12]
  Ratio IC50: 0.2
[13]
  CLH: 22.6 µL/min/mg
[15]
  t1/2: 0.8 h
[16]
  IC50: 3100 nM
[17]
  CLH: 27.8 µL/min/mg
[18]
  t1/2: 1 h
[34]
  Activity: Active

## Oc1c(CN2CCCCC2)cc(Cn2ncc(-c3ccc(Br)cc3)n2)c2cccnc12
[1]
  IC50: 2200 nM
[2]
  IC50: 1000 nM
[3]
  t1/2: 1.3 h
[4]
  IC50: 500 nM
[5]
  IC50: 1900 nM
[6]
  IC50: 1700 nM
[7]
  CLH: 17.5 µL/min/mg
[8]
  IC50: 900 nM
[10]
  IC50: 1200 nM
[12]
  Ratio IC50: 0.5
[13]
  CLH: 18 µL/min/mg
[15]
  t1/2: 0.7 h
[16]
  IC50: 1500 nM
[17]
  CLH: 35 µL/min/mg
[18]
  t1/2: 1.3 h

## CC(C)c1ccc(COCc2cc(-c3ccccc3)c(O)c3ncccc23)cc1
[1]
  IC50: 500 nM
[2]
  IC50: 500 nM
[35]
  Activity: inactive
[4]
  IC50: 1300 nM
[5]
  IC50: 800 nM
[6]
  IC50: 2600 nM
[7]
  CLH: 3.2 µL/min/mg
[8]
  IC50: 700 nM
[10]
  IC50: 1400 nM
[12]
  Ratio IC50: 2.6
[13]
  CLH: 9.2 µL/min/mg
[16]
  IC50: 500 nM
[17]
  CLH: 5.5 µL/min/mg
[18]
  t1/2: 2.5 h
[34]
  Activity: Active
